Test results: ChEMBL document CHEMBL2069265, “Synthesis and biological evaluation of optically active conjugated γ- and δ-lactone derivatives” (2012)
≈ marks a conversion by molar mass, not a printed value. Calls of active or inactive are those of the source. No cut-off for these calls is given here.

Experiments:
Escherichia coli [1] = assay: Antibacterial activity against Escherichia coli ATCC 3509 after 24 hrs; type: functional
Pseudomonas aeruginosa [2] = assay: Antibacterial activity against Pseudomonas aeruginosa ATCC 9027 after 24 hrs; type: functional, organism-based
Escherichia coli [3] = assay: Antibacterial activity against Escherichia coli ATCC 3509 at 10 to 100 mg/ml after 24 hrs by disc diffusion method; type: functional
How it was run: (§1)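 Modified disc diffusion: LB agar plates seeded at 10^6 cells/mL; 6 mm filter discs soaked in 50 µL of compound at 10–100 mg/mL in DMSO or methanol, placed on plates, 37 °C for 24 h. Inhibition zone ≥7 mm scored susceptible. Solvent discs tested; positive controls gentamicine, streptomycine or nystatin discs at 10 mg/mL.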

[4] = system: Radical scavenging activity; assay: Antioxidant activity assessed as DPPH radical scavenging activity at 10 to 80 uM; type: functional
How it was run: (§2)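 DPPH radical scavenging per Blois; compounds 10–80 µM in methanol (some runs 10–200 µM, values reported at 80 µM). Absorbance at 517 nm; scavenging % = (A517 control − A517 sample)/A517 control × 100. Alpha tocopherol as control. Means ± SD of three parallel measurements.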

Liver microsomes = assay: Antioxidant activity in Wistar rat liver microsomes assessed as reduction of lipid peroxidase activity by TBA assay; type: functional; design: concentration or dose not given beside the values; details: Microsome
How it was run: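 TBA assay of lipid peroxidation in liver microsomes isolated from three Wistar rats, following Raj et al.; reduced lipid peroxidase activity taken as antioxidant activity, expressed as %.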

Candida albicans [5] = assay: Antifungal activity against Candida albicans ATCC 10231 after 24 hrs; type: functional
Pseudomonas aeruginosa [6] = assay: Antibacterial activity against Pseudomonas aeruginosa ATCC 9027 at 10 to 100 mg/ml after 24 hrs by disc diffusion method; type: functional, organism-based; how it was run: as §1
Staphylococcus aureus [7] = assay: Antibacterial activity against Staphylococcus aureus ATCC 6538 after 24 hrs; type: functional
Bacillus subtilis [8] = assay: Antibacterial activity against Bacillus subtilis ATCC 6633 at 10 to 100 mg/ml after 24 hrs by disc diffusion method; type: functional; how it was run: as §1
Bacillus subtilis [9] = assay: Antibacterial activity against Bacillus subtilis ATCC 6633 after 24 hrs; type: functional
Staphylococcus aureus [10] = assay: Antibacterial activity against Staphylococcus aureus ATCC 6538 at 10 to 100 mg/ml after 24 hrs by disc diffusion method; type: functional; how it was run: as §1
Candida albicans [11] = assay: Antifungal activity against Candida albicans ATCC 10231 at 10 to 100 mg/ml after 24 hrs by disc diffusion method; type: functional; how it was run: as §1
Bacillus subtilis [12] = assay: Antibacterial activity against Bacillus subtilis ATCC 6633 at 50 mg/ml after 24 hrs by disc diffusion method; type: functional, organism-based
How it was run: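 Disc diffusion on LB agar plates inoculated with 10^6 cells/mL. 6 mm filter discs saturated with 50 µL of compound solution (10–100 mg/mL in DMSO or methanol), placed on plates and incubated at 37 °C for 24 h. Inhibition zone diameter read; zones of 7 mm or more scored as susceptible. Solvent discs tested; gentamicine disc (10 mg/mL) as positive control.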

Escherichia coli [13] = assay: Antibacterial activity against Escherichia coli ATCC 3509 at 50 mg/ml after 24 hrs by disc diffusion method; type: functional; details: ATCC 3509, 24 h, read-out: DIZ
How it was run: (§3)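 Disc diffusion on LB agar seeded at 10^6 cells/mL. 6 mm discs are saturated with 50 µL compound solution in DMSO or methanol and incubated at 37 °C for 24 h. Inhibition zones of 7 mm or more are counted as susceptible. Solvent discs are run, with streptomycine discs (10 mg/mL) as positive control.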

Staphylococcus aureus [14] = assay: Antibacterial activity against Staphylococcus aureus ATCC 6538 at 50 mg/ml after 24 hrs by disc diffusion method; type: functional; details: ATCC 6538, 24 h, read-out: DIZ; how it was run: as §3
[15] = Metal chelating activity of the compound assessed as ratio of Fe2+ concentration to compound concentration; type: functional
How it was run: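 Fe3+ reducing activity by modified ferrozine method; [Fe2+] calculated from extinction coefficient 27,900 M-1cm-1 of Fe(ferrozine)2+ complex, expressed as µM Fe2+ per µM compound. Means ± SD of three parallel measurements.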

[16] = system: Radical scavenging activity; assay: Antioxidant activity assessed as DPPH radical scavenging activity at 11 uM; type: functional
How it was run: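 DPPH radical scavenging at 11 µM compound in methanol, absorbance at 517 nm; % scavenging calculated from control versus sample A517. Alpha tocopherol control; mean ± SD of three parallel measurements.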

[17] = system: Radical scavenging activity; assay: Antioxidant activity assessed as DPPH radical scavenging activity at 80 uM; type: functional; how it was run: as §2

For `CC1=CC[C@H](c2cccs2)OC1=O`, the MIC (Escherichia coli [1]; ATCC 3509, 24 h) was 25 µg/mL (≈ 129 µM), the MIC (Pseudomonas aeruginosa [2]) was “inactive” and the “diameter of the inhibition zone (DIZ)” value (Escherichia coli [3]) was 9 mm. The Activity [4] was “inactive”, the Activity (Liver microsomes) was “inactive” and the MIC (Candida albicans [5]; ATCC 10231, 24 h) was 25 µg/mL (≈ 129 µM). The “diameter of the inhibition zone (DIZ)” value (Pseudomonas aeruginosa [6]) was “inactive”, the MIC (Staphylococcus aureus [7]; ATCC 6538, 24 h) was 25 µg/mL (≈ 129 µM) and the “diameter of the inhibition zone (DIZ)” value (Bacillus subtilis [8]) was 7 mm. For the same molecule, the MIC (Bacillus subtilis [9]; ATCC 6633, 24 h) was 25 µg/mL (≈ 129 µM), the “diameter of the inhibition zone (DIZ)” value (Staphylococcus aureus [10]) was 10 mm and the “diameter of the inhibition zone (DIZ)” value (Candida albicans [11]) was 9 mm.

Work on GENTAMICIN yielded an inhibition zone (IZ) (Bacillus subtilis [12]) of 17 mm.

`CN[C@@H]1[C@H](O[C@H]2[C@H](O[C@H]3[C@H](O)[C@@H](O)[C@H](N=C(N)N)[C@@H](O)[C@@H]3N=C(N)N)O[C@@H](C)[C@]2(O)C=O)O[C@@H](CO)[C@H](O)[C@H]1O` [STREPTOMYCIN] showed a zone of inhibition at 50000 µg/mL (Escherichia coli [13]) of 18 mm and a zone of inhibition at 50000 µg/mL (Staphylococcus aureus [14]) of 15 mm.

For `O=C1C=CC[C@H](c2cccs2)O1`, the MIC (Escherichia coli [1]; ATCC 3509, 24 h) was 50 µg/mL (≈ 277 µM), the MIC (Pseudomonas aeruginosa [2]) was “inactive” and the “diameter of the inhibition zone (DIZ)” value (Escherichia coli [3]) was 7 mm. For the same molecule, the Activity [4] was “inactive”, the Activity (Liver microsomes) was “inactive” and the MIC (Candida albicans [5]; ATCC 10231, 24 h) was 40 µg/mL (≈ 222 µM). The Ratio [15] was 0.04, the “diameter of the inhibition zone (DIZ)” value (Pseudomonas aeruginosa [6]) was “inactive” and the MIC (Staphylococcus aureus [7]; ATCC 6538, 24 h) was 40 µg/mL (≈ 222 µM). The “diameter of the inhibition zone (DIZ)” value (Bacillus subtilis [8]) was 7 mm, the MIC (Bacillus subtilis [9]; ATCC 6633, 24 h) was 50 µg/mL (≈ 277 µM) and the “diameter of the inhibition zone (DIZ)” value (Staphylococcus aureus [10]) was 8.5 mm. For the same molecule, the “diameter of the inhibition zone (DIZ)” value (Candida albicans [11]) was 7 mm.

For `CC1=CC[C@@H](c2cccs2)OC1=O`, the MIC (Escherichia coli [1]; ATCC 3509, 24 h) was 25 µg/mL (≈ 129 µM), the MIC (Pseudomonas aeruginosa [2]) was “inactive” and the “diameter of the inhibition zone (DIZ)” value (Escherichia coli [3]) was 8 mm. For the same molecule, the Activity [4] was “inactive”, the Activity (Liver microsomes) was “inactive” and the MIC (Candida albicans [5]; ATCC 10231, 24 h) was 25 µg/mL (≈ 129 µM). For the same molecule, the “diameter of the inhibition zone (DIZ)” value (Pseudomonas aeruginosa [6]) was “inactive”, the MIC (Staphylococcus aureus [7]; ATCC 6538, 24 h) was 25 µg/mL (≈ 129 µM) and the “diameter of the inhibition zone (DIZ)” value (Bacillus subtilis [8]) was 11 mm. For the same molecule, the MIC (Bacillus subtilis [9]; ATCC 6633, 24 h) was 25 µg/mL (≈ 129 µM), the “diameter of the inhibition zone (DIZ)” value (Staphylococcus aureus [10]) was 7 mm and the “diameter of the inhibition zone (DIZ)” value (Candida albicans [11]) was 9 mm.

In the case of `CC1=C[C@@H](c2cccs2)OC1=O`, the MIC (Escherichia coli [1]; ATCC 3509, 24 h) was 25 µg/mL (≈ 139 µM), the MIC (Pseudomonas aeruginosa [2]) was “inactive” and the “diameter of the inhibition zone (DIZ)” value (Escherichia coli [3]) was 9.5 mm. For the same molecule, the MIC (Candida albicans [5]) was “inactive”, the “diameter of the inhibition zone (DIZ)” value (Pseudomonas aeruginosa [6]) was “inactive” and the MIC (Staphylococcus aureus [7]) was “inactive”. For the same molecule, the “diameter of the inhibition zone (DIZ)” value (Bacillus subtilis [8]) was “inactive”, the Activity [16] was 50.6% and the MIC (Bacillus subtilis [9]) was “inactive”. For the same molecule, the “diameter of the inhibition zone (DIZ)” value (Staphylococcus aureus [10]) was “inactive” and the “diameter of the inhibition zone (DIZ)” value (Candida albicans [11]) was “inactive”.

For `Cc1c(C)c2c(c(C)c1O)CC[C@@](C)(CCC[C@H](C)CCC[C@H](C)CCCC(C)C)O2`, the Activity [4] was 66.2%.

With `O=C1C=CCC(c2ccco2)O1` (racemic) the Activity [17] was 38.1%, the MIC (Escherichia coli [1]) was “inactive” and the MIC (Pseudomonas aeruginosa [2]) was “inactive”. The “diameter of the inhibition zone (DIZ)” value (Escherichia coli [3]) was “inactive”, the Activity (Liver microsomes) was 24.5% and the MIC (Candida albicans [5]) was “inactive”. The Ratio [15] was 0, the “diameter of the inhibition zone (DIZ)” value (Pseudomonas aeruginosa [6]) was “inactive” and the MIC (Staphylococcus aureus [7]) was “inactive”. The “diameter of the inhibition zone (DIZ)” value (Bacillus subtilis [8]) was “inactive”, the MIC (Bacillus subtilis [9]) was “inactive” and the “diameter of the inhibition zone (DIZ)” value (Staphylococcus aureus [10]) was “inactive”. The “diameter of the inhibition zone (DIZ)” value (Candida albicans [11]) was “inactive”.
